This note sets out measurements from ChEMBL document CHEMBL2407050, “Wilsonols A-L, megastigmane sesquiterpenoids from the leaves of Cinnamomum wilsonii” (J Nat Prod, 2013).

Some results are limits rather than exact numbers.

Test system in the first data set: not listed separately
Briefly: Cytotoxicity against mouse B lymphocytes after 48 hrs by CCK-8 assay. As to conditions: b-cell. In a few lines:
(§1)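 Splenocyte toxicity run without ConA or LPS at 5 × 10⁶ cells/200 μL/well. Cultured 48 h at 37 °C, 5% CO₂ with CCK-8 during the final 4 h; A450 read against a 600 nm reference. Viability (%) = compound OD450 / […] OD450 × 100.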
Background: Formazan colour is commonly taken as a measure of viable cells.
As to `C[C@@H](O)/C=C/[C@H]1[C@H](CO)C[C@H](O)CC1(C)C`, the Activity result is listed as “Non-toxic”.

Take `CC(=O)/C=C/[C@@]1(O)[C@H](C)[C@H](O[C@@H]2O[C@H](CO)[C@@H](O)[C@H](O)[C@H]2O)[C@@H](O)CC1(C)C`: the Activity entry is “Non-toxic”.

Consider `C[C@@H]1C[C@H](O)CC(C)(C)[C@]1(O)CC[C@@H](C)O` [WILSONOL F], for which the Activity entry is given as “Non-toxic”.

`C[C@@H]1[C@H](O)[C@@H](O)CC(C)(C)[C@H]1/C=C/[C@H](C)O`: the Activity result is recorded as “Non-toxic”.

Another data set concerns MCF7. Briefly: Cytotoxicity against human MCF7 cells after 48 hrs by MTS assay. In kind it is functional, cell-based. The settings on record: MCF7, 48 h. In a few lines:
(§2)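 Cells grown in DMEM or RPMI-1640 with 10% FBS at 37 °C under 5% CO₂. Adherent cells plated 12 h before dosing; suspension cells plated at dosing, initial density 1 × 10⁵ cells/mL. MTS (5 mg/mL stock) added for 4 h at 37 °C, then SDS lysis and OD at 595 nm. IC50 by Reed–Muench.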
Regarding `C[C@@H](O)/C=C/[C@@H]1C(C)(C)[C@H](O)C[C@@H](O)[C@]1(C)O`, the 50% inhibitory concentration (IC50) was over 10 µM.

With `C[C@@H](O)/C=C/[C@@]1(O)C(C)(C)C[C@H](O)[C@@H](O)[C@@]1(C)O` [WILSONOL H], the half-maximal inhibitory concentration (IC50) was over 10 µM.

As to `CC(O)/C=C/[C@H]1[C@H](C)[C@H](O)[C@@H](O)CC1(C)C` (mixture of isomers) [WILSONOL E], the 50% inhibitory concentration (IC50) is over 10 µM.

Compound `C[C@@H](O)/C=C/[C@H]1[C@H](CO)C[C@H](O)CC1(C)C` returned an IC50 of over 10 µM.

Consider `CC(=O)/C=C/[C@@]1(O)[C@H](C)[C@H](O[C@@H]2O[C@H](CO)[C@@H](O)[C@H](O)[C@H]2O)[C@@H](O)CC1(C)C`, for which the half-inhibitory concentration (IC50) is over 10 µM.

`C[C@@H](O)/C=C/[C@H]1C(CO)=CC(=O)CC1(C)C`: the 50% inhibitory concentration (IC50) was over 10 µM.

In turn, `C[C@@H]1C[C@H](O)CC(C)(C)[C@]1(O)CC[C@@H](C)O` [WILSONOL F] had an IC50 of over 10 µM.

In turn, `C[C@@H]1[C@H](O)[C@@H](O)CC(C)(C)[C@H]1/C=C/[C@H](C)O` returned a 50% inhibitory concentration (IC50) of over 10 µM.

A further data set relates to SMMC-7721. The data set can be described thus: Cytotoxicity against human SMMC7721 cells after 48 hrs by MTS assay. In kind it is functional, cell-based. The settings on record: SMMC-7721, 48 h. The procedure, abridged:
as §2
`C[C@@H](O)/C=C/[C@@H]1C(C)(C)[C@H](O)C[C@@H](O)[C@]1(C)O` showed an IC50 of over 10 µM.

Turning to `C[C@@H](O)/C=C/[C@@]1(O)C(C)(C)C[C@H](O)[C@@H](O)[C@@]1(C)O` [WILSONOL H], the IC50 is over 10 µM.

In turn, `CC(O)/C=C/[C@H]1[C@H](C)[C@H](O)[C@@H](O)CC1(C)C` (mixture of isomers) [WILSONOL E] had a concentration for half-maximal inhibition (IC50) of over 10 µM.

In turn, `C[C@@H](O)/C=C/[C@H]1[C@H](CO)C[C@H](O)CC1(C)C` had a 50% inhibitory concentration (IC50) of over 10 µM.

As to `CC(=O)/C=C/[C@@]1(O)[C@H](C)[C@H](O[C@@H]2O[C@H](CO)[C@@H](O)[C@H](O)[C@H]2O)[C@@H](O)CC1(C)C`, the 50% inhibitory concentration (IC50) is over 10 µM.

Compound `C[C@@H](O)/C=C/[C@H]1C(CO)=CC(=O)CC1(C)C` returned an IC50 of over 10 µM.

As for `C[C@@H]1C[C@H](O)CC(C)(C)[C@]1(O)CC[C@@H](C)O` [WILSONOL F], the IC50 was over 10 µM.

Compound `C[C@@H]1[C@H](O)[C@@H](O)CC(C)(C)[C@H]1/C=C/[C@H](C)O` displayed a half-maximal inhibitory concentration (IC50) of over 10 µM.

A further data set deals with HL-60. Briefly: Cytotoxicity against human HL60 cells after 48 hrs by MTS assay. In kind it is functional, cell-based. As to conditions: HL-60, 48 h. In a few lines:
as §2
Turning to `C[C@@H](O)/C=C/[C@@H]1C(C)(C)[C@H](O)C[C@@H](O)[C@]1(C)O`, the IC50 is over 10 µM.

Consider `C[C@@H](O)/C=C/[C@@]1(O)C(C)(C)C[C@H](O)[C@@H](O)[C@@]1(C)O` [WILSONOL H], for which the 50% inhibitory concentration (IC50) was over 10 µM.

`CC(O)/C=C/[C@H]1[C@H](C)[C@H](O)[C@@H](O)CC1(C)C` (mixture of isomers) [WILSONOL E] registered a concentration for half-maximal inhibition (IC50) of over 10 µM.

In the case of `C[C@@H](O)/C=C/[C@H]1[C@H](CO)C[C@H](O)CC1(C)C`, the half-maximal inhibitory concentration (IC50) is over 10 µM.

`CC(=O)/C=C/[C@@]1(O)[C@H](C)[C@H](O[C@@H]2O[C@H](CO)[C@@H](O)[C@H](O)[C@H]2O)[C@@H](O)CC1(C)C` registered an IC50 of over 10 µM.

The compound `C[C@@H](O)/C=C/[C@H]1C(CO)=CC(=O)CC1(C)C` displayed a 50% inhibitory concentration (IC50) of over 10 µM.

The compound `C[C@@H]1C[C@H](O)CC(C)(C)[C@]1(O)CC[C@@H](C)O` [WILSONOL F] had a half-inhibitory concentration (IC50) of over 10 µM.

As for `C[C@@H]1[C@H](O)[C@@H](O)CC(C)(C)[C@H]1/C=C/[C@H](C)O`, the IC50 was over 10 µM.

The subject of the next data set is SW480. The data set can be described thus: Cytotoxicity against human SW480 cells after 48 hrs by MTS assay. In kind it is functional, cell-based. As to conditions: SW480, 48 h. The procedure, abridged:
as §2
Turning to `C[C@@H](O)/C=C/[C@@H]1C(C)(C)[C@H](O)C[C@@H](O)[C@]1(C)O`, the IC50 is over 10 µM.

`C[C@@H](O)/C=C/[C@@]1(O)C(C)(C)C[C@H](O)[C@@H](O)[C@@]1(C)O` [WILSONOL H] displayed a 50% inhibitory concentration (IC50) of over 10 µM.

The compound `CC(O)/C=C/[C@H]1[C@H](C)[C@H](O)[C@@H](O)CC1(C)C` (mixture of isomers) [WILSONOL E] yielded a 50% inhibitory concentration (IC50) of over 10 µM.

With `C[C@@H](O)/C=C/[C@H]1[C@H](CO)C[C@H](O)CC1(C)C`, the IC50 was over 10 µM.

For `CC(=O)/C=C/[C@@]1(O)[C@H](C)[C@H](O[C@@H]2O[C@H](CO)[C@@H](O)[C@H](O)[C@H]2O)[C@@H](O)CC1(C)C`, the IC50 is over 10 µM.

Turning to `C[C@@H](O)/C=C/[C@H]1C(CO)=CC(=O)CC1(C)C`, the IC50 is over 10 µM.

`C[C@@H]1C[C@H](O)CC(C)(C)[C@]1(O)CC[C@@H](C)O` [WILSONOL F] displayed a concentration for half-maximal inhibition (IC50) of over 10 µM.

`C[C@@H]1[C@H](O)[C@@H](O)CC(C)(C)[C@H]1/C=C/[C@H](C)O`: the 50% inhibitory concentration (IC50) is over 10 µM.

The next data set concerns A549. Briefly: Cytotoxicity against human A549 cells after 48 hrs by MTS assay. The settings on record: A549, 48 h. In kind it is functional, cell-based. The procedure, abridged: as §2
For the compound `C[C@@H](O)/C=C/[C@@H]1C(C)(C)[C@H](O)C[C@@H](O)[C@]1(C)O`, the half-inhibitory concentration (IC50) is over 10 µM.

As for `C[C@@H](O)/C=C/[C@@]1(O)C(C)(C)C[C@H](O)[C@@H](O)[C@@]1(C)O` [WILSONOL H], the IC50 was over 10 µM.

For the compound `CC(O)/C=C/[C@H]1[C@H](C)[C@H](O)[C@@H](O)CC1(C)C` (mixture of isomers) [WILSONOL E], the IC50 is over 10 µM.

For `C[C@@H](O)/C=C/[C@H]1[C@H](CO)C[C@H](O)CC1(C)C`, the IC50 is over 10 µM.

In the case of `CC(=O)/C=C/[C@@]1(O)[C@H](C)[C@H](O[C@@H]2O[C@H](CO)[C@@H](O)[C@H](O)[C@H]2O)[C@@H](O)CC1(C)C`, the 50% inhibitory concentration (IC50) is over 10 µM.

In turn, `C[C@@H](O)/C=C/[C@H]1C(CO)=CC(=O)CC1(C)C` yielded an IC50 of over 10 µM.

Consider `C[C@@H]1C[C@H](O)CC(C)(C)[C@]1(O)CC[C@@H](C)O` [WILSONOL F], for which the IC50 is over 10 µM.

For `C[C@@H]1[C@H](O)[C@@H](O)CC(C)(C)[C@H]1/C=C/[C@H](C)O`, the IC50 was over 10 µM.

Test system in another data set: not listed separately
The data set can be described thus: Cytotoxicity against mouse T lymphocytes after 48 hrs by CCK-8 assay. As to conditions: t-cell. The procedure, abridged:
as §1
For the compound `C[C@@H](O)/C=C/[C@H]1[C@H](CO)C[C@H](O)CC1(C)C`, the Activity entry is on record as “Non-toxic”.

For the compound `CC(=O)/C=C/[C@@]1(O)[C@H](C)[C@H](O[C@@H]2O[C@H](CO)[C@@H](O)[C@H](O)[C@H]2O)[C@@H](O)CC1(C)C`, the Activity result is “Non-toxic”.

Turning to `C[C@@H]1C[C@H](O)CC(C)(C)[C@]1(O)CC[C@@H](C)O` [WILSONOL F], the Activity entry is given as “Non-toxic”.

Turning to `C[C@@H]1[C@H](O)[C@@H](O)CC(C)(C)[C@H]1/C=C/[C@H](C)O`, the Activity entry was “Non-toxic”.

Usually IC50 stands for the concentration that inhibits the measured activity by half. Higher therefore signals lower potency.
